# Measurements gathered from unrelated publications.
# Compare with care: the assays were run in different laboratories.
# Target: MAP kinase-activated protein kinase 2 (MAPKAPK2, Homo sapiens, UniProt P49137)
SMILES,assay,conditions,measurement,result
COc1cc2ncnc(Nc3ccc(Oc4ccccc4)c(C)c3C)c2cc1OC,"enzyme activity, inhibitor",1 µM,inhibition,-17%
COc1cc(/C=C/C(=O)CC(=O)/C=C/c2ccc(O)c(OC)c2)ccc1O,"enzyme activity, inhibitor",1 µM,activity vs control,90%
O=C1NC(=O)c2cc(Nc3ccc(F)cc3)c(Nc3ccc(F)cc3)cc21,cell-free assay,0.5 µM,remaining signal,95.7%
O=C(CSc1nc2nccnc2c(=O)n1CCc1ccccc1)Nc1nccs1,"enzyme activity, inhibitor",10 µM,inhibition,6%
Cc1ccc(Nc2nccc(N(C)c3ccc4c(C)n(C)nc4c3)n2)cc1S(N)(=O)=O,"enzyme activity, inhibitor",0.3 µM,inhibition,4%
COc1cc(Nc2cnc(C#N)c(O[C@H](C)CN(C)C)n2)ncc1-c1cnn(C)c1,"enzyme activity, inhibitor, radiometric",10 µM,remaining activity,104%
Cc1ccc(NC(=O)c2ccc(CN3CCN(C)CC3)cc2)cc1Nc1nc(-c2cccnc2)cs1,cell-free assay,0.5 µM,remaining signal,102%
CNC(=O)c1cc(Oc2ccc(NC(=O)Nc3ccc(Cl)c(C(F)(F)F)c3)cc2)ccn1,"enzyme activity, inhibitor",10 µM,inhibition,6%
CCCOc1ccc(OC)c(F)c1C(=O)c1ccc(C(=O)N[C@@H]2CNC[C@H]2NC(=O)c2ccc3[nH]ncc3c2)cc1,"enzyme activity, inhibitor",10 µM,remaining activity,49%
CC(C)(C)C(=O)c1sc(NC2CCCCC2)nc1N,"enzyme activity, inhibitor",10 µM,remaining activity,102%
CC(C)(C)c1nc2c(s1)c1nc(N)ncc1c1ccc(NS(=O)(=O)c3c(F)cccc3F)c(F)c12,"enzyme activity, inhibitor, radiometric",1 µM,remaining activity,69%
CN(C)C1CCN(CC#Cc2nn(C3CCCC3)c3nc(NCc4ccccc4)ncc23)C1 (stereo not drawn),"enzyme activity, inhibitor, FRET",10 µM,inhibition,0%
CCN(CC)CCNC(=O)c1c(C)[nH]c(/C=C2\C(=O)Nc3ccc(F)cc32)c1C,"enzyme activity, inhibitor",0.3 µM,inhibition,7%
FC(F)c1nc2ccccc2n1-c1nc(N2CCOCC2)nc(N2CCOCC2)n1,"enzyme activity, inhibitor",10 µM,remaining activity,91%
Cc1c(NC(=O)c2cc(C(N)=O)nc3cc(F)ccc23)c(C(F)(F)F)nn1Cc1ccc(C#N)cc1,"cell-free assay, competition with immobilised ligand",1 µM,remaining binding,97%
CSc1nc(C)c(-c2ccnc(Nc3ccc(N4CCOCC4)cc3)c2)[nH]1,"enzyme activity, inhibitor",10 µM,inhibition,-1.9%
CCC(=N\O)/C(C)=C/c1ccc(F)cc1,"cell-free assay, competition with immobilised ligand",1 µM,remaining binding,69%
CCOc1cc(-c2nncn2C)ccc1Nc1ncc2cc(C)nc(NCC(C)(C)C)c2n1,"enzyme activity, inhibitor, FRET",1 µM,inhibition,24%
C[C@H](NC(=O)c1cnc2n1[C@](C)(Cc1ccc(C#N)cc1)C(=O)N2c1cc(Cl)c(F)c(Cl)c1)C(=O)NC1(c2ccccn2)CC1,"cell-free assay, competition with immobilised ligand",1 µM,remaining binding,100%
O=C(Nc1cnn(-c2csc(C(=O)NC3COC3)c2)c1)Nc1ccccc1Cl,"enzyme activity, inhibitor",5 µM,remaining activity,97.1%
CS(=O)(=O)N1CCCC(NC(=O)[C@H](CCC2CCCCC2)NC(=O)c2ccc(CNc3ncnc4c3nnn4-c3ccccc3)cc2)C1 (stereo partly drawn),"cell-free assay, competition with immobilised ligand",0.1 µM,remaining binding,100%
Nc1nc(Nc2ccccc2)sc1C(=O)c1c(F)cccc1F,"enzyme activity, inhibitor",10 µM,remaining activity,99%
Cc1ccc(C(=O)Nc2ccc(CN3CCN(C)CC3)c(C(F)(F)F)c2)cc1C#Cc1cnc2cccnn12,"enzyme activity, inhibitor",23.5 nM,remaining activity,100%
CCCS(=O)(=O)Nc1ccc(F)c(C(=O)c2c[nH]c3ncc(-c4ccc(Cl)cc4)cc23)c1F,"enzyme activity, inhibitor",1 µM,inhibition,< 10%
Cc1noc([C@H]2C[C@@H](c3ccc(C(F)(F)F)cc3)CN(C(=O)N3CCS(=O)(=O)C3)C2)n1,"cell-free assay, competition with immobilised ligand",1 µM,remaining binding,97%
Nc1ncnc2occ(-c3ccc(NC(=O)Nc4cc(C(F)(F)F)ccc4F)cc3)c12,"cell-free assay, inhibitor",20 µM,remaining signal,86%
CC(C)(O)[C@H]1CC[C@H](Nc2ccc3ncc(-c4cccc(C(F)(F)F)c4)n3n2)CC1,"enzyme activity, inhibitor",1 µM,remaining activity,105%
Cc1nc(C2CCN(C(=O)c3ccc(OC(F)(F)F)cc3N)CC2)c2ncc(N3CCN(C)CC3)cc2n1,"cell-free assay, competition with immobilised ligand",1 µM,remaining binding,100%
CC/C(=N\NC(=O)NCc1cccc(O)c1)c1ccc(O)c(C)c1O,"enzyme activity, inhibitor",0.1 µM,inhibition,-0.7%
CN(C)C(=O)Cn1cc(-c2nc([C@@](C)(c3ccc(-c4cnc(N)nc4)cc3)C3CC3)no2)cn1,"cell-free assay, competition with immobilised ligand",1 µM,remaining binding,92%
FC(F)(F)Oc1cccc(-c2cnc3ccc(-c4ccncc4)nn23)c1,"enzyme activity, inhibitor, radiometric",1 µM,activity vs control,93%
CCS(=O)(=O)c1cc2cc(C[C@@](O)(CC(C)(C)c3ccc(F)cc3C(N)=O)C(F)(F)F)[nH]c2cn1,"cell-free assay, competition with immobilised ligand",1 µM,remaining binding,100%
COc1cc(Nc2c(C#N)cnc3cc(OCCCN4CCN(C)CC4)c(OC)cc23)c(Cl)cc1Cl,cell-free assay,0.5 µM,remaining signal,94.7%
